Results from ChEMBL document CHEMBL4813987, “Membrane active 7-thiazoxime quinolones as novel DNA binding agents to decrease the genes expression and exert potent anti-methicillin-resistant Staphylococcus aureus activity” (Eur J Med Chem, 2021).
The source made the active and inactive calls. No cut-off for these calls is given here.

Columns and labels:
Staphylococcus aureus [1] = assay: Antibacterial activity against methicillin-resistant Staphylococcus aureus assessed as reduction in microbial growth by two fold microdilution method; assay type: functional
In short: (§1)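 MIC determined by the standard two-fold broth micro-dilution assay, with norfloxacin and ciprofloxacin as reference agents.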

Staphylococcus aureus [2] = assay: Antibacterial activity against Staphylococcus aureus assessed as reduction in microbial growth by two fold microdilution method; assay type: functional; in short: as §1
Staphylococcus aureus [3] = assay: Antibacterial activity against Staphylococcus aureus ATCC 25923 assessed as reduction in microbial growth by two fold microdilution method; assay type: functional
Staphylococcus aureus [4] = assay: Antibacterial activity against Staphylococcus aureus ATCC 29213 assessed as reduction in microbial growth by two fold microdilution method; assay type: functional
Enterococcus faecalis = assay: Antibacterial activity against Enterococcus faecalis assessed as reduction in microbial growth by two fold microdilution method; assay type: functional
Klebsiella pneumoniae = assay: Antibacterial activity against Klebsiella pneumonia assessed as reduction in microbial growth by two fold microdilution method; assay type: functional
Acinetobacter baumannii = assay: Antibacterial activity against Acinetobacter baumannii assessed as reduction in microbial growth by two fold microdilution method; assay type: functional
Escherichia coli [5] = assay: Antibacterial activity against Escherichia coli assessed as reduction in microbial growth by two fold microdilution method; assay type: functional
Escherichia coli [6] = assay: Antibacterial activity against Escherichia coli ATCC 25922 assessed as reduction in microbial growth by two fold microdilution method; assay type: functional
Pseudomonas aeruginosa [7] = assay: Antibacterial activity against Pseudomonas aeruginosa assessed as reduction in microbial growth by two fold microdilution method; assay type: functional
Pseudomonas aeruginosa [8] = assay: Antibacterial activity against Pseudomonas aeruginosa ATCC 27853 assessed as reduction in microbial growth by two fold microdilution method; assay type: functional
Staphylococcus aureus [9] = assay: Antibacterial activity against methicillin-resistant Staphylococcus aureus assessed as reduction in bacterial growth at 50 to 300 ug/ml measured after 14 passages; assay type: functional, organism-based; settings: dose 50-300 µg/ml
Staphylococcus aureus [10] = assay: Potency index, ratio of norfloxacin MIC to test compound MIC for antibacterial activity against methicillin-resistant Staphylococcus aureus assessed as reduction in microbial growth by two fold microdilution method; assay type: functional

Row | SMILES | MIC (Staphylococcus aureus [1]) [µg/mL] | MIC (Staphylococcus aureus [2]) [µg/mL] | MIC (Staphylococcus aureus [3]) [µg/mL] | MIC (Staphylococcus aureus [4]) [µg/mL] | MIC (Enterococcus faecalis) [µg/mL] | MIC (Klebsiella pneumoniae) [µg/mL] | MIC (Acinetobacter baumannii) [µg/mL] | MIC (Escherichia coli [5]) [µg/mL] | MIC (Escherichia coli [6]) [µg/mL] | MIC (Pseudomonas aeruginosa [7]) [µg/mL] | MIC (Pseudomonas aeruginosa [8]) [µg/mL] | Activity (Staphylococcus aureus [9]) | Ratio (Staphylococcus aureus [10])
1 | O=C(O)c1cn(C2CC2)c2c(Cl)c(N3CCN(C/C(=N\OCc4ccccc4)c4nccs4)CC3)c(F)cc2c1=O | 0.25 | 2 | 1 | 2 | 0.25 | 0.25 | 0.25 | 0.25 | 0.25 | 1 | 0.25 |  | 
2 | CO/N=C(\CN1CCN(c2cc3c(cc2F)c(=O)c(C(=O)O)cn3C2CC2)CC1)c1nccs1 | 0.25 | 0.25 | 0.25 | 0.25 | 0.25 | 256 | 1 | 0.25 | 256 | 0.25 | 2 | inactive | 
3 | CCn1cc(C(=O)O)c(=O)c2cc(F)c(N3CCN(C/C(=N\OCc4ccccc4)c4nccs4)CC3)cc21 | 0.25 | 4 | 0.25 | 256 | 0.25 | 128 | 1 | 0.5 | 64 | 0.5 | 1 |  | 64
4 | C=CCO/N=C(\CN1CCN(c2cc3c(cc2F)c(=O)c(C(=O)O)cn3C2CC2)CC1)c1nccs1 | 0.25 | 0.25 | 0.25 | 32 | 0.25 | 0.25 | 0.25 | 1 | 0.5 | 0.25 | 0.25 |  | 
5 | CCn1cc(C(=O)O)c(=O)c2cc(F)c(N3CCNCC3)cc21 [NORFLOXACIN] | 16 | 4 | 2 | 2 | 4 | 4 | 2 | 16 | 16 | 2 | 8 |  | 
6 | CCn1cc(C(=O)O)c(=O)c2cc(F)c(N3CCN(C/C(=N\OCC(=O)OC)c4nccs4)CC3)cc21 | 0.25 | 4 | 0.25 | 2 | 0.25 | 256 | 1 | 32 | 0.25 | 0.25 | 0.25 |  | 64
7 | CCO/N=C(\CN1CCN(c2cc3c(cc2F)c(=O)c(C(=O)O)cn3CC)CC1)c1nccs1 | 0.25 | 8 | 0.5 | 4 | 16 | 256 | 2 | 0.25 | 256 | 0.25 | 8 |  | 64
8 | COC(=O)CO/N=C(\CN1CCN(c2c(F)cc3c(=O)c(C(=O)O)cn(C4CC4)c3c2Cl)CC1)c1nccs1 | 0.25 | 0.25 | 0.25 | 0.25 | 0.25 | 256 | 4 | 4 | 0.5 | 0.25 | 0.25 |  | 
9 | O=C(CN1CCN(c2cc3c(cc2F)c(=O)c(C(=O)O)cn3C2CC2)CC1)c1nccs1 | 16 | 1 | 4 | 2 | 8 | 16 | 2 | 4 | 4 | 1 | 1 |  | 
10 | CCO/N=C(\CN1CCN(c2cc3c(cc2F)c(=O)c(C(=O)O)cn3C2CC2)CC1)c1nccs1 | 0.25 | 0.25 | 0.5 | 4 | 0.25 | 0.25 | 1 | 2 | 32 | 0.25 | 0.25 |  | 
11 | C=CCO/N=C(\CN1CCN(c2c(F)cc3c(=O)c(C(=O)O)cn(C4CC4)c3c2Cl)CC1)c1nccs1 | 0.25 | 0.25 | 0.25 | 0.5 | 0.25 | 256 | 0.25 | 0.25 | 0.5 | 0.25 | 0.25 |  | 
12 | CC(C)(C)O/N=C(\CN1CCN(c2c(F)cc3c(=O)c(C(=O)O)cn(C4CC4)c3c2Cl)CC1)c1nccs1 | 0.25 | 0.25 | 0.5 | 0.25 | 0.25 | 256 | 0.25 | 4 | 0.25 | 0.25 | 0.25 | inactive | 
13 | CC(C)(C)O/N=C(\CN1CCN(c2cc3c(cc2F)c(=O)c(C(=O)O)cn3C2CC2)CC1)c1nccs1 | 4 | 4 | 1 | 4 | 2 | 64 | 4 | 128 | 1 | 0.25 | 0.25 |  | 
14 | CO/N=C(\CN1CCN(c2c(F)cc3c(=O)c(C(=O)O)cn(C4CC4)c3c2Cl)CC1)c1nccs1 | 0.25 | 0.25 | 0.5 | 0.25 | 0.25 | 0.25 | 0.25 | 0.25 | 0.25 | 1 | 0.25 | inactive | 
15 | CCn1cc(C(=O)O)c(=O)c2cc(F)c(N3CCN(C/C(=N\OC(C)(C)C)c4nccs4)CC3)cc21 | 0.25 | 0.25 | 1 | 16 | 0.25 | 1 | 16 | 1 | 1 | 2 | 1 |  | 64
16 | O=C(O)c1cn(C2CC2)c2cc(N3CCN(C/C(=N\OCc4ccccc4)c4nccs4)CC3)c(F)cc2c1=O | 0.25 | 0.25 | 1 | 0.5 | 2 | 256 | 8 | 0.25 | 256 | 0.25 | 1 |  | 
17 | CCO/N=C(\CN1CCN(c2c(F)cc3c(=O)c(C(=O)O)cn(C4CC4)c3c2Cl)CC1)c1nccs1 | 0.25 | 0.25 | 0.5 | 0.25 | 0.25 | 256 | 0.25 | 0.25 | 256 | 0.25 | 0.25 | inactive | 
